In ChEMBL document CHEMBL3797186, “Single Residue Substitutions That Confer Voltage-Gated Sodium Ion Channel Subtype Selectivity in the NaV1.7 Inhibitory Peptide GpTx-1” (J Med Chem, 2016):
Positions of bridges follow the written chain, without caps; N, C: chain ends. Non-standard residues stand in square brackets, D forms with d. Residues, ends and D or L forms follow the SMILES beside them. 1Nal = N[C@@H](Cc1cccc2ccccc12)C(=O)O

What was measured:
Format in all cases: cell-based
[1] = biological target: T1, Sodium channel protein type 5 subunit alpha (Homo sapiens, UniProt Q14524); assay: Inhibition of human Nav1.5 expressed in HEK293 cells assessed as inward peak current by ion-works quattro patch clamp electrophysiology method
How it was run: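 Stable HEK293 line expressing human NaV1.5, recorded by population patch clamp on the IonWorks Quattro.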

[2] = biological target: T1, Sodium channel protein type 5 subunit alpha; assay: Inhibition of human Nav1.5 expressed in HEK293 cells by whole cell patch clamp electrophysiology method
How it was run: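 Stable HEK293 line expressing human NaV1.5, recorded on the PatchXpress 7000A. Percent inhibition versus concentration was pooled from at least 10 cells, with two to three points per concentration. The pooled set was fitted with a four-parameter Hill equation to give a single IC50 curve.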

[3] = biological target: T2, Sodium channel protein type 9 subunit alpha (Homo sapiens, UniProt Q15858); assay: Inhibition of human Nav1.7 expressed in HEK293 cells assessed as inward peak current by ion-works quattro patch clamp electrophysiology method
[4] = biological target: T2, Sodium channel protein type 9 subunit alpha; assay: Inhibition of human Nav1.7 expressed in HEK293 cells by whole cell patch clamp electrophysiology method

T1 sequence (Q14524 whole entry): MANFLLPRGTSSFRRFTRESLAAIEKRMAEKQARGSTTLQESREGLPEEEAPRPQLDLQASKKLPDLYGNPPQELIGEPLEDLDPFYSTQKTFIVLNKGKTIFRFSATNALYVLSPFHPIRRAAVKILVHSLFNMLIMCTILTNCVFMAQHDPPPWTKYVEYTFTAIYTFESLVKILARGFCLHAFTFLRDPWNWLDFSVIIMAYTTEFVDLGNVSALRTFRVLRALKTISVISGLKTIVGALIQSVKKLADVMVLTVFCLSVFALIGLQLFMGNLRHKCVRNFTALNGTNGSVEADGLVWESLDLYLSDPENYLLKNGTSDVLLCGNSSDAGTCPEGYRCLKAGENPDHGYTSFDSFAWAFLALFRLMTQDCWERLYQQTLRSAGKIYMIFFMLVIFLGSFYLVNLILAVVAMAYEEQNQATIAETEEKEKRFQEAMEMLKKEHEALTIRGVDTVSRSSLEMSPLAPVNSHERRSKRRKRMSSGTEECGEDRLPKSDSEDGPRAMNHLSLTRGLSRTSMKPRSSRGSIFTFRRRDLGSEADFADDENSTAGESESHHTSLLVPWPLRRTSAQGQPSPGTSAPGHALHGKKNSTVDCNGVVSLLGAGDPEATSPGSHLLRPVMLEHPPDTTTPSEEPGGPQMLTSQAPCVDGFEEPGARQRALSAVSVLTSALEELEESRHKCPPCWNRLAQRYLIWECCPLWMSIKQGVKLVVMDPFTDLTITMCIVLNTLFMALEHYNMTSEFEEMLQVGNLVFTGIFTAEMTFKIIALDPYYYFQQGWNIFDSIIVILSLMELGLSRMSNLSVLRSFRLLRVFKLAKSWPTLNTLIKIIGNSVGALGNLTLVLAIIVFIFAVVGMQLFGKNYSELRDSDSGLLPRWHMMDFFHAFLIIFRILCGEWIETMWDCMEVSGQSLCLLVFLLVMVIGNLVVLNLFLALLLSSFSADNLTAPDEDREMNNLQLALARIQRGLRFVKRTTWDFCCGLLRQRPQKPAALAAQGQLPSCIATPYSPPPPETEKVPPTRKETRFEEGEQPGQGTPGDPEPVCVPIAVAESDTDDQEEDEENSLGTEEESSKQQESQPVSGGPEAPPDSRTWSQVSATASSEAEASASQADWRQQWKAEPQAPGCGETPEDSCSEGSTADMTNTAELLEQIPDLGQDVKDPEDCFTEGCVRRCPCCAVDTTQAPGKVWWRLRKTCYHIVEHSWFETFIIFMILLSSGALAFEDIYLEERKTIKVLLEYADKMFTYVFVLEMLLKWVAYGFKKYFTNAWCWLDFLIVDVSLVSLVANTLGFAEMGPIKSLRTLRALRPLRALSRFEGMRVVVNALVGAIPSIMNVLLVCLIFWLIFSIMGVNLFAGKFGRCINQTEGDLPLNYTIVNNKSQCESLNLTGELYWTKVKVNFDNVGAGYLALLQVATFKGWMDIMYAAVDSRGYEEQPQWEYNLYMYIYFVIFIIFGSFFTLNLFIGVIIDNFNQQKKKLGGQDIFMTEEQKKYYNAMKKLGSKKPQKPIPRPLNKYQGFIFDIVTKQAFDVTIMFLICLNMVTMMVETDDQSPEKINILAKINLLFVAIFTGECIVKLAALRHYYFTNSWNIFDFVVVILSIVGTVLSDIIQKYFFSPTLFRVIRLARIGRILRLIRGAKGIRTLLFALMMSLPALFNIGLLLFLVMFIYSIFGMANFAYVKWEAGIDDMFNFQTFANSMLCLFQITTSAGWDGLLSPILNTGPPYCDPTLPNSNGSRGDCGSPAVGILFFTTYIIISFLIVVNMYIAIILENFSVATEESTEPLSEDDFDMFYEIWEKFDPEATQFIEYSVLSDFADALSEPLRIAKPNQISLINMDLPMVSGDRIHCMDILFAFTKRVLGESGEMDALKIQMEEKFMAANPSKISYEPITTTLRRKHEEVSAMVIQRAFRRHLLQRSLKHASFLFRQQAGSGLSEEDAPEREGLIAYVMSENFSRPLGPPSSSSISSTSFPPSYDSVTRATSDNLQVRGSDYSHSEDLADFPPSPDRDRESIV
T2 sequence (Q15858 whole entry): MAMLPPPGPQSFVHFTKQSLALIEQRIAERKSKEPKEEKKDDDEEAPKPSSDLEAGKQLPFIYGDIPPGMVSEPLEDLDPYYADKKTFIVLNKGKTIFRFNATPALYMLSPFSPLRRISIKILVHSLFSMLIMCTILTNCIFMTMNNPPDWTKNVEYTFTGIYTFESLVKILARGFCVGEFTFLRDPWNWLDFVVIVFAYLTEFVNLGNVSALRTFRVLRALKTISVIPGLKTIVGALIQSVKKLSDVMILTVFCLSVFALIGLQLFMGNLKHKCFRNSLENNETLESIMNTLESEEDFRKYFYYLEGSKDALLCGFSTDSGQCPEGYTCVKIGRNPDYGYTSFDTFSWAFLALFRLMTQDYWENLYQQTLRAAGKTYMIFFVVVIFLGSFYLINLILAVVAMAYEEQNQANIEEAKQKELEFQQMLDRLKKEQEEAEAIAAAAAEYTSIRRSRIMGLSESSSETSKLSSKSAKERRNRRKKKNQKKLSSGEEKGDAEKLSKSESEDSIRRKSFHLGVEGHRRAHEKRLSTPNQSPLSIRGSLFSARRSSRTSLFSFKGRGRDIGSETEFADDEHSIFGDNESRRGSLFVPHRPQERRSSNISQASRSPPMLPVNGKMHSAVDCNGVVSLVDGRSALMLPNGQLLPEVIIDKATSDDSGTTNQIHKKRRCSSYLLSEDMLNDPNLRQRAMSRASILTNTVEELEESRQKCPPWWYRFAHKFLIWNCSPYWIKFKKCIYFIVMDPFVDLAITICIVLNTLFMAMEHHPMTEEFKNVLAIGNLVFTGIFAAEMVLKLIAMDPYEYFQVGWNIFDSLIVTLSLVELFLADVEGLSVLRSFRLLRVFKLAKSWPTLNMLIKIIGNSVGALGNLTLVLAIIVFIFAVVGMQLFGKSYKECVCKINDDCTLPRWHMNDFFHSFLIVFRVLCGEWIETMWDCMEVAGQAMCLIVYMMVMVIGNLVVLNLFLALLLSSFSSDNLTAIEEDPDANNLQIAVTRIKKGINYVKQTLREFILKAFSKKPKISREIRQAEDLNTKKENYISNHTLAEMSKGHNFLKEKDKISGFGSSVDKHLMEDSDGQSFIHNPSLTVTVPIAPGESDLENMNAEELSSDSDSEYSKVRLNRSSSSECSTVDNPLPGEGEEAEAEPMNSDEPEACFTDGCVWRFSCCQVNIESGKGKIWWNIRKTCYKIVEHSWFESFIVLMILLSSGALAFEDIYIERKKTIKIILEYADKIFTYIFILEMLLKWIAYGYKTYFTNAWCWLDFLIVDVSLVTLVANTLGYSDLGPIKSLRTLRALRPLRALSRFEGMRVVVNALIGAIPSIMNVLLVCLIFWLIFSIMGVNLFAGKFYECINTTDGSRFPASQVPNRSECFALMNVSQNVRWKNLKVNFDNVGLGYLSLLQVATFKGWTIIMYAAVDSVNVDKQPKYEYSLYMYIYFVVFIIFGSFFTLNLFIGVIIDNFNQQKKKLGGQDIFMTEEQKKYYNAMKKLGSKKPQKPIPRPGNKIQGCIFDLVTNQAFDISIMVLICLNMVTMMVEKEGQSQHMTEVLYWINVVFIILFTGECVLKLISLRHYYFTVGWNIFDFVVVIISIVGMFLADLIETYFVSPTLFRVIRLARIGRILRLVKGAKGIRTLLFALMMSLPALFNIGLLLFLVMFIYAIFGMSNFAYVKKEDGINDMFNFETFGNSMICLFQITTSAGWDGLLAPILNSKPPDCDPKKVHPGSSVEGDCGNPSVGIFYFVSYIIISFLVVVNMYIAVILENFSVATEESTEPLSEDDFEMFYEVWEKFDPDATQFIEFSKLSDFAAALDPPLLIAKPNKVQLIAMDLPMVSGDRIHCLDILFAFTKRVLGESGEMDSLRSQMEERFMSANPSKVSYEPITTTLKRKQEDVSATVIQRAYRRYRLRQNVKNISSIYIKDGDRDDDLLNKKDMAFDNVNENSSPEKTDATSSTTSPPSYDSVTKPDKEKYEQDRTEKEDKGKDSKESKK

Question: CC[C@H](C)[C@@H]1NC(=O)[C@@H]2CSSC[C@@H]3NC(=O)[C@H](C(C)C)NC(=O)[C@H](CC(C)C)NC(=O)[C@H](CC(N)=O)NC(=O)[C@@H]4CCCN4C(=O)[C@H](CCCNC(=N)N)NC(=O)[C@H](CSSC[C@H](NC(=O)[C@@H](N)CC(=O)O)C(=O)N[C@@H](CC(C)C)C(=O)NCC(=O)N[C@@H](Cc4ccccc4)C(=O)N[C@@H](CCSC)C(=O)N[C@@H](CCCNC(=N)N)C(=O)N[C@@H](CCCCN)C(=O)N2)NC(=O)[C@H](CSSC[C@@H](C(=O)N[C@@H](CCCCN)C(=O)N[C@@H](Cc2ccc(O)cc2)C(=O)N[C@H](C(=O)N[C@@H](Cc2ccccc2)C(N)=O)C(C)C)NC(=O)[C@H](Cc2c[nH]c4ccccc24)NC(=O)[C@H](CCCCN)NC(=O)[C@H](Cc2c[nH]cn2)NC(=O)[C@H]([C@@H](C)O)NC(=O)[C@H](CCCNC(=N)N)NC(=O)[C@H](CO)NC3=O)NC(=O)[C@H](CCCCN)NC(=O)[C@H](CC(=O)O)NC(=O)[C@H](Cc2cccc3ccccc23)NC(=O)[C@H](CC(=O)O)NC(=O)[C@@H]2CCCN2C1=O (H-DCLGFMRKCIPD[1Nal]DKCCRPNLVCSRTHKWCKYVF-NH2; disulfide 2-17, 9-23, 16-30) was tested. Which IC50 [1] did it give?
Answer: The IC50 was > 5000 nM.

Question: What about the IC50 [2] of the same compound?
Answer: Its IC50 is 7800 nM.

Question: And the IC50 [3]?
Answer: Its IC50 is 130 nM.

Question: CC[C@H](C)[C@@H]1NC(=O)[C@@H]2CSSC[C@@H]3NC(=O)[C@H](C(C)C)NC(=O)[C@H](CC(C)C)NC(=O)[C@H](CC(N)=O)NC(=O)[C@@H]4CCCN4C(=O)[C@H](CCCNC(=N)N)NC(=O)[C@H](CSSC[C@H](NC(=O)[C@@H](N)CC(=O)O)C(=O)N[C@@H](CC(C)C)C(=O)N[C@@H](C)C(=O)N[C@@H](Cc4ccccc4)C(=O)N[C@@H](CCSC)C(=O)N[C@@H](CCCNC(=N)N)C(=O)N[C@@H](CCCCN)C(=O)N2)NC(=O)[C@H](CSSC[C@@H](C(=O)N[C@@H](CCCCN)C(=O)N[C@@H](Cc2ccc(O)cc2)C(=O)N[C@H](C(=O)N[C@@H](Cc2ccccc2)C(N)=O)C(C)C)NC(=O)[C@H](Cc2c[nH]c4ccccc24)NC(=O)[C@H](CCCCN)NC(=O)[C@H](Cc2cnc[nH]2)NC(=O)[C@H]([C@@H](C)O)NC(=O)[C@H](CCCNC(=N)N)NC(=O)[C@H](CO)NC3=O)NC(=O)[C@H](CCCCN)NC(=O)[C@H](CC(=O)O)NC(=O)[C@H](CC(N)=O)NC(=O)[C@H](CC(=O)O)NC(=O)[C@@H]2CCCN2C1=O (H-DCLAFMRKCIPDNDKCCRPNLVCSRTHKWCKYVF-NH2; disulfide 2-17, 9-23, 16-30) was tested. Which IC50 [4] did it give?
Answer: Its IC50 is 27 nM.

Question: And the IC50 [2]?
Answer: The IC50 was > 10000 nM.

Question: How did the IC50 [1] turn out when CC[C@H](C)[C@@H]1NC(=O)[C@@H]2CSSC[C@@H]3NC(=O)[C@H](C(C)C)NC(=O)[C@H](CC(C)C)NC(=O)[C@H](CC(N)=O)NC(=O)[C@@H]4CCCN4C(=O)[C@H](CCCNC(=N)N)NC(=O)[C@H](CSSC[C@H](NC(=O)[C@@H](N)CC(=O)O)C(=O)N[C@@H](CC(C)C)C(=O)N[C@@H](CCCCN)C(=O)N[C@@H](Cc4ccccc4)C(=O)N[C@@H](CCSC)C(=O)N[C@@H](CCCNC(=N)N)C(=O)N[C@@H](CCCCN)C(=O)N2)NC(=O)[C@H](CSSC[C@@H](C(=O)N[C@@H](CCCCN)C(=O)N[C@@H](Cc2ccc(O)cc2)C(=O)N[C@H](C(=O)N[C@@H](Cc2ccccc2)C(N)=O)C(C)C)NC(=O)[C@H](Cc2c[nH]c4ccccc24)NC(=O)[C@H](CCCCN)NC(=O)[C@H](Cc2cnc[nH]2)NC(=O)[C@H]([C@@H](C)O)NC(=O)[C@H](CCCNC(=N)N)NC(=O)[C@H](CO)NC3=O)NC(=O)[C@H](CCCCN)NC(=O)[C@H](CC(=O)O)NC(=O)[C@H](CC(N)=O)NC(=O)[C@H](CC(=O)O)NC(=O)[C@@H]2CCCN2C1=O (H-DCLKFMRKCIPDNDKCCRPNLVCSRTHKWCKYVF-NH2; disulfide 2-17, 9-23, 16-30) was run?
Answer: Its IC50 is > 5000 nM.

Question: And the IC50 [2]?
Answer: Its IC50 is 10100 nM.

Question: What about the IC50 [3] of the same compound?
Answer: Its IC50 is 210 nM.

Question: CC[C@H](C)[C@@H]1NC(=O)[C@@H]2CSSC[C@@H]3NC(=O)[C@H](C(C)C)NC(=O)[C@H](CC(C)C)NC(=O)[C@H](CC(N)=O)NC(=O)[C@@H]4CCCN4C(=O)[C@H](CCCNC(=N)N)NC(=O)[C@H](CSSC[C@H](N)C(=O)N[C@@H](CC(C)C)C(=O)NCC(=O)N[C@@H](Cc4ccccc4)C(=O)N[C@@H](CCSC)C(=O)N[C@@H](CCCNC(=N)N)C(=O)N[C@@H](CCCCN)C(=O)N2)NC(=O)[C@H](CSSC[C@@H](C(=O)N[C@@H](CCCCN)C(=O)N[C@@H](Cc2ccc(O)cc2)C(=O)N[C@H](C(=O)N[C@@H](Cc2ccccc2)C(N)=O)C(C)C)NC(=O)[C@H](Cc2c[nH]c4ccccc24)NC(=O)[C@H](CCCCN)NC(=O)[C@H](Cc2cnc[nH]2)NC(=O)[C@H]([C@@H](C)O)NC(=O)[C@H](CCCNC(=N)N)NC(=O)[C@H](CO)NC3=O)NC(=O)[C@H](CCCCN)NC(=O)[C@H](CC(=O)O)NC(=O)[C@H](CC(N)=O)NC(=O)[C@H](CC(=O)O)NC(=O)[C@@H]2CCCN2C1=O (H-CLGFMRKCIPDNDKCCRPNLVCSRTHKWCKYVF-NH2; disulfide 1-16, 8-22, 15-29) was tested. Which IC50 [1] did it give?
Answer: Its IC50 is > 5000 nM.

Question: And the IC50 [4]?
Answer: Its IC50 is 8 nM.

Question: What does the source list for CSCC[C@@H]1NC(=O)[C@H](Cc2ccccc2)NC(=O)CNC(=O)[C@H](CC(C)C)NC(=O)[C@@H](NC(=O)[C@@H](N)CC(=O)O)CSSC[C@@H]2NC(=O)[C@@H]3CSSC[C@@H](C(=O)N[C@@H](CCCCN)C(=O)N[C@@H](Cc4ccc(O)cc4)C(=O)N[C@H](C(=O)N[C@@H](Cc4ccccc4)C(N)=O)C(C)C)NC(=O)[C@H](Cc4c[nH]c5ccccc45)NC(=O)[C@H](CCCCN)NC(=O)[C@H](Cc4c[nH]cn4)NC(=O)[C@H]([C@@H](C)O)NC(=O)[C@H](CCCNC(=N)N)NC(=O)[C@H](CO)NC(=O)[C@H](CSSC[C@H](NC(=O)[C@H](CCCCN)NC(=O)[C@H](CCCNC(=N)N)NC1=O)C(=O)N[C@@H](Cc1cccc4ccccc14)C(=O)N1CCC[C@H]1C(=O)N[C@@H](CC(=O)O)C(=O)N[C@@H](CC(N)=O)C(=O)N[C@@H](CC(=O)O)C(=O)N[C@@H](CCCCN)C(=O)N3)NC(=O)[C@H](C(C)C)NC(=O)[C@H](CC(C)C)NC(=O)[C@H](CC(N)=O)NC(=O)[C@@H]1CCCN1C(=O)[C@H](CCCNC(=N)N)NC2=O?
Answer: IC50 [1]: > 5000 nM; IC50 [4]: 6 nM; IC50 [3]: 160 nM

Question: Which IC50 [1] does the source give for CC[C@H](C)[C@@H]1NC(=O)[C@@H]2CSSC[C@@H]3NC(=O)[C@H](C(C)C)NC(=O)[C@H](CC(C)C)NC(=O)[C@H](CC(N)=O)NC(=O)[C@@H]4CCCN4C(=O)[C@H](CCCNC(=N)N)NC(=O)[C@H](CSSC[C@H](NC(=O)[C@@H](N)CC(=O)O)C(=O)N[C@@H](CC(C)C)C(=O)NCC(=O)N[C@@H](Cc4ccccc4)C(=O)N[C@@H](CCSC)C(=O)N[C@@H](CCCNC(=N)N)C(=O)N[C@@H](CCCCN)C(=O)N2)NC(=O)[C@H](CSSC[C@@H](C(=O)N[C@@H](CCCCN)C(=O)N[C@@H](Cc2cccc4ccccc24)C(=O)N[C@H](C(=O)N[C@@H](Cc2ccccc2)C(N)=O)C(C)C)NC(=O)[C@H](Cc2c[nH]c4ccccc24)NC(=O)[C@H](CCCCN)NC(=O)[C@H](Cc2cnc[nH]2)NC(=O)[C@H]([C@@H](C)O)NC(=O)[C@H](CCCNC(=N)N)NC(=O)[C@H](CO)NC3=O)NC(=O)[C@H](CCCCN)NC(=O)[C@H](CC(=O)O)NC(=O)[C@H](CC(N)=O)NC(=O)[C@H](CC(=O)O)NC(=O)[C@@H]2CCCN2C1=O (H-DCLGFMRKCIPDNDKCCRPNLVCSRTHKWCK[1Nal]VF-NH2; disulfide 2-17, 9-23, 16-30) here?
Answer: The IC50 was 3500 nM.

Question: What about the IC50 [2] of the same compound?
Answer: Its IC50 is 1000 nM.

Question: What about the IC50 [3] of the same compound?
Answer: The IC50 was 9 nM.

Question: CC[C@H](C)[C@@H]1NC(=O)[C@@H]2CSSC[C@@H]3NC(=O)[C@H](C(C)C)NC(=O)[C@H](CC(C)C)NC(=O)[C@H](CC(N)=O)NC(=O)[C@@H]4CCCN4C(=O)[C@H](CCCNC(=N)N)NC(=O)[C@H](CSSC[C@H](NC(=O)[C@@H](N)CC(=O)O)C(=O)N[C@@H](CC(C)C)C(=O)NCC(=O)N[C@@H](Cc4ccccc4)C(=O)N[C@@H](CCSC)C(=O)N[C@@H](CCCNC(=N)N)C(=O)N[C@@H](CCCCN)C(=O)N2)NC(=O)[C@H](CSSC[C@@H](C(=O)N[C@@H](CCCCN)C(=O)N[C@@H](Cc2c[nH]c4ccccc24)C(=O)N[C@H](C(=O)N[C@@H](Cc2ccccc2)C(N)=O)C(C)C)NC(=O)[C@H](Cc2c[nH]c4ccccc24)NC(=O)[C@H](CCCCN)NC(=O)[C@H](Cc2c[nH]cn2)NC(=O)[C@H]([C@@H](C)O)NC(=O)[C@H](CCCNC(=N)N)NC(=O)[C@H](CO)NC3=O)NC(=O)[C@H](CCCCN)NC(=O)[C@H](CC(=O)O)NC(=O)[C@H](CC(N)=O)NC(=O)[C@H](CC(=O)O)NC(=O)[C@@H]2CCCN2C1=O (H-DCLGFMRKCIPDNDKCCRPNLVCSRTHKWCKWVF-NH2; disulfide 2-17, 9-23, 16-30) was tested. Which IC50 [1] did it give?
Answer: Its IC50 is > 5000 nM.

Question: And the IC50 [4]?
Answer: The IC50 was 12 nM.

Question: CC[C@H](C)[C@@H]1NC(=O)[C@@H]2CSSC[C@@H]3NC(=O)[C@H](C(C)C)NC(=O)[C@H](CC(C)C)NC(=O)[C@H](CC(N)=O)NC(=O)[C@@H]4CCCN4C(=O)[C@H](CCCNC(=N)N)NC(=O)[C@H](CSSC[C@H](NC(=O)[C@@H](N)CC(=O)O)C(=O)N[C@@H](CC(C)C)C(=O)N[C@@H](CCCNC(=N)N)C(=O)N[C@@H](Cc4ccccc4)C(=O)N[C@@H](CCSC)C(=O)N[C@@H](CCCNC(=N)N)C(=O)N[C@@H](CCCCN)C(=O)N2)NC(=O)[C@H](CSSC[C@@H](C(=O)N[C@@H](CCCCN)C(=O)N[C@@H](Cc2ccc(O)cc2)C(=O)N[C@H](C(=O)N[C@@H](Cc2ccccc2)C(N)=O)C(C)C)NC(=O)[C@H](Cc2c[nH]c4ccccc24)NC(=O)[C@H](CCCCN)NC(=O)[C@H](Cc2cnc[nH]2)NC(=O)[C@H]([C@@H](C)O)NC(=O)[C@H](CCCNC(=N)N)NC(=O)[C@H](CO)NC3=O)NC(=O)[C@H](CCCCN)NC(=O)[C@H](CC(=O)O)NC(=O)[C@H](CC(N)=O)NC(=O)[C@H](CC(=O)O)NC(=O)[C@@H]2CCCN2C1=O (H-DCLRFMRKCIPDNDKCCRPNLVCSRTHKWCKYVF-NH2; disulfide 2-17, 9-23, 16-30) was tested. Which IC50 [1] did it give?
Answer: Its IC50 is > 5000 nM.

Question: What about the IC50 [2] of the same compound?
Answer: Its IC50 is 4500 nM.

Question: And the IC50 [3]?
Answer: Its IC50 is 230 nM.
